What all share (format): functional, cell-based, Homo sapiens
Experiment [1] deals with KB. The experiment in a line: Cytotoxic activity was determined in vitro in KB cell line culture at pH 7.4. In outline: (§1)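 Using pH 7.4 medium (2.2 g NaHCO3/L) on cells plated a day earlier at 2×10^6/plate, with equilibration in 5% CO2. Compounds were applied for 2 h at 37°C in quadruplicate at 50–0.8 µg/mL (1:2; acetone ≤5%), followed by drug-free pH 7.4 medium until controls were confluent. Fixed and stained with crystal violet, dye eluted with ethanol/1% acetic acid, read at 550 nm. IC50 from curves, mean of four ± SD.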

Experiment [2] has as its system SK-OV-3. The experiment can be described thus: Cytotoxic activity was determined in vitro in SK-OV-3 cell line culture at pH 7.4. In outline:
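With 1×10^6 cells/plate seeded, medium was changed the next day to pH 7.4 (2.2 g NaHCO3/L) under 5% CO2. Cells were exposed 2 h at 37°C in quadruplicate to a 1:2 series of 50–0.8 µg/mL (acetone ≤5%), then given drug-free pH 7.4 medium until controls were confluent. Crystal violet read at 550 nm after formaldehyde fixation. IC50 from curves; mean of four assays ± SD.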

In experiment [3] the test system is LXF-289 cell line. The experiment can be described thus: Cytotoxic activity was determined in vitro in LXF-289 cell line culture at pH 6.8. In outline:
(§2)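 Seeded at 2×10^6 cells/plate. Next day, switched to pH 6.8 medium (1.3 g NaHCO3/L, serum acidified with 1 N HCl) and equilibrated in 5% CO2. Exposed for 2 h at 37°C in quadruplicate to 50–0.8 µg/mL (1:2 series; acetone ≤5%), then given drug-free pH 7.4 medium until controls were confluent. Read by formaldehyde fixation and crystal violet at 550 nm. IC50 from dose–response curves, mean of four assays ± SD.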

The test system of experiment [4] is KB. The experiment in a line: Cytotoxic activity was determined in vitro in KB cell line culture at pH 6.8. In outline: (§3)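 Cells at 2×10^6/plate were moved the next day into pH 6.8 medium (1.3 g NaHCO3/L; serum given 1 N HCl; 30 min 5% CO2). Treated 2 h at 37°C, quadruplicate, 50–0.8 µg/mL in 1:2 steps (acetone ≤5%), then grown in drug-free pH 7.4 medium to control confluence. Crystal violet stain eluted with ethanol/1% acetic acid before A550. IC50 from curves, mean of four assays ± SD.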

The subject of experiment [5] is SK-MEL-25. The experiment can be described thus: Cytotoxic activity was determined in vitro in SK-MEL-25 cell line culture at pH 7.4. In outline: (§4)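 Plated at 2×10^6 cells/plate. After one day, medium was replaced with pH 7.4 medium (2.2 g NaHCO3/L) and equilibrated under 5% CO2. Cells got 2 h at 37°C, in quadruplicate, of a 1:2 series 50–0.8 µg/mL (acetone ≤5%), then drug-free pH 7.4 medium for 24–96 h until controls were confluent. Fixed with 3% formaldehyde, stained with 1% crystal violet, A550. IC50 from dose–response curves; mean of four assays ± SD.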

For experiment [6], the system named is SK-OV-3. The experiment in a line: Cytotoxic activity was determined in vitro in SK-OV-3 cell line culture at pH 6.8. In outline:
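SK-OV-3 seeded at 1×10^6 cells/plate. Next day, placed in pH 6.8 medium (1.3 g NaHCO3/L, HCl-treated serum, 5% CO2). Given 2 h at 37°C, in quadruplicate, of 50–0.8 µg/mL (1:2; acetone ≤5%), then drug-free pH 7.4 medium until controls were confluent. Formaldehyde-fixed and crystal violet-stained, A550. IC50 from dose–response curves, mean of four assays ± SD.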

Experiment [7] concerns LXF-289 cell line. The experiment can be described thus: Cytotoxic activity was determined in vitro in LXF-289 cell line culture at pH 7.4. In outline:
as §4

Experiment [8] relates to Calu-6. The experiment in a line: Cytotoxic activity was determined in vitro in Calu-6 cell line culture at pH 7.4. In outline:
as §4

Experiment [9] has as its system MCF7. The experiment in a line: Cytotoxic activity was determined in vitro in MCF-7 cell line culture at pH 6.8. In outline:
as §3

Experiment [10] concerns MCF7. The experiment can be described thus: Cytotoxic activity was determined in vitro in MCF-7 cell line culture at pH 7.4. In outline: as §1
For experiment [11], the system named is SK-MEL-25. The experiment in a line: Cytotoxic activity was determined in vitro in SK-MEL-25 cell line culture at pH 6.8. In outline: as §2
Experiment [12] concerns Calu-6. The experiment can be described thus: Cytotoxic activity was determined in vitro in Calu-6 cell line culture at pH 6.8. In outline: as §2

What is called IC50 is the concentration needed to halve the response being measured. Lower therefore signals higher potency. On to “2,6-bis(2,2-dimethyl-3-phenylpropoxy)-1,3,5,7-tetrathia-4-platinaspiro[3.3]heptane”, for which the IC50 in experiment [1], in experiment [2], in experiment [3], in [4], in experiment [5] and in [6] was above 50 µM each time. The IC50 in [7] was above 50 µM; in experiment [8], 17 µM; in experiment [9], above 50 µM; in [10] it was above 50 µM; in experiment [11], above 50 µM; in [12], 10 µM.

With “2,6-bis(2,2-dimethylpropoxy)-1,3,5,7-tetrathia-4-platinaspiro[3.3]heptane”, the IC50 in [1] is above 96 µM; in [2] it was above 86 µM; in experiment [3] it was 59 µM; in experiment [4] it was above 96 µM; in experiment [5], 83 µM; in experiment [6] it was above 86 µM. In addition, the IC50 is 75 µM in [7]; 27 µM in [8]; 62 µM in experiment [9]; above 86 µM in experiment [10]; 72 µM in [11]; 25 µM in experiment [12].

In the case of “2,6-bis(2-methylbutoxy)-1,3,5,7-tetrathia-4-platinaspiro[3.3]heptane”, the half-inhibitory concentration (IC50) is 39 µM in [1]; 35 µM in experiment [2]; 19 µM in experiment [3]; 31 µM in experiment [4]; 32 µM in experiment [5]; 23 µM in [6]. Besides, the half-inhibitory concentration (IC50) in experiment [7] is 44 µM; in experiment [8], 19 µM; in [9], 19 µM; in [10], 27 µM; in [11], 17 µM; in experiment [12], 9 µM.

Regarding “2,6-bis(2-methylpropoxy)-1,3,5,7-tetrathia-4-platinaspiro[3.3]heptane”, the half-maximal inhibitory concentration (IC50) in [1] amounted to 47 µM; in experiment [2] it was 61 µM; in [3], 19 µM; in experiment [4], 30 µM; in experiment [5], 21 µM; in experiment [6], 32 µM. Also, the half-maximal inhibitory concentration (IC50) in [7] amounted to 37 µM; in experiment [8], 10 µM; in experiment [9] it was 27 µM; in experiment [10], 23 µM; in [11], 15 µM; in experiment [12], 9 µM.

Turning to “2,6-bis(3-methylbutoxy)-1,3,5,7-tetrathia-4-platinaspiro[3.3]heptane”, the half-maximal inhibitory concentration (IC50) in experiment [1] is 19 µM; in experiment [2] it was 21 µM; in experiment [3], 23 µM; in [4] it was 35 µM; in [5], 35 µM; in experiment [6], 24 µM. In addition, the IC50 amounted to 71 µM in [7]; 21 µM in experiment [8]; 23 µM in experiment [9]; 40 µM in experiment [10]; 20 µM in [11]; 6 µM in experiment [12].

As to “2,6-bis(cyclohexyloxy)-1,3,5,7-tetrathia-4-platinaspiro[3.3]heptane”, the IC50 in experiment [1] amounted to 9 µM; in [2], 12 µM; in [3], 6 µM; in experiment [4], 6 µM; in experiment [5], 8 µM; in [6], 9 µM. In addition, the concentration for half-maximal inhibition (IC50) is 12 µM in [7]; 8 µM in experiment [8]; 5 µM in [9]; 9 µM in experiment [10]; 3 µM in [11]; 3 µM in experiment [12].

As to “2,6-bis(cyclopentyloxy)-1,3,5,7-tetrathia-4-platinaspiro[3.3]heptane”, the IC50 came to 24 µM in [1]; 26 µM in experiment [2]; 37 µM in experiment [3]; 14 µM in [4]; 9 µM in experiment [5]; 17 µM in experiment [6]. In addition, the IC50 in experiment [7] was found to be 38 µM; in [8] it was 5 µM; in experiment [9], 5 µM; in experiment [10], 10 µM; in experiment [11] it was 5 µM; in experiment [12], 3 µM.

As for “2,6-bis(cyclopropylmethoxy)-1,3,5,7-tetrathia-4-platinaspiro[3.3]heptane”, the IC50 in experiment [1] is 72 µM; in experiment [2] it was 67 µM; in [3], above 102 µM; in experiment [4], 33 µM; in [5], 85 µM; in experiment [6], 95 µM. Besides, the IC50 in [7] was above 102 µM; in [8], 33 µM; in [9] it was 95 µM; in experiment [10], 90 µM; in experiment [11], 64 µM; in [12] it was 17 µM.

In the case of “2,6-bis(hexyloxy)-1,3,5,7-tetrathia-4-platinaspiro[3.3]heptane”, the concentration for half-maximal inhibition (IC50) in experiment [1] is above 91 µM; in experiment [2], 130 µM; in [3], above 91 µM; in experiment [4] it was 64 µM; in experiment [5] it was 70 µM; in experiment [6], 102 µM. Further, the IC50 was above 91 µM in experiment [7]; 37 µM in [8]; 44 µM in experiment [9]; 47 µM in experiment [10]; 37 µM in experiment [11]; 23 µM in experiment [12].

Consider “2,6-bis(nonyloxy)-1,3,5,7-tetrathia-4-platinaspiro[3.3]heptane”, for which the IC50 in experiment [1] was above 76 µM; in experiment [2], above 76 µM; in experiment [3] it was 38 µM; in [4] it was above 76 µM; in experiment [5], above 76 µM; in experiment [6] it was above 76 µM. The IC50 in experiment [7] is 53 µM; in experiment [8] it was above 76 µM; in experiment [9], 24 µM; in experiment [10] it was 30 µM; in experiment [11], above 76 µM; in experiment [12], above 76 µM.

In the case of “2,6-bis(octyloxy)-1,3,5,7-tetrathia-4-platinaspiro[3.3]heptane”, the concentration for half-maximal inhibition (IC50) in experiment [1] was above 83 µM; in [2] it was above 83 µM; in experiment [3] it was 30 µM; in [4] it was above 83 µM; in experiment [5], above 83 µM; in [6], above 83 µM. The concentration for half-maximal inhibition (IC50) in [7] was 83 µM; in [8] it was 56 µM; in experiment [9] it was 31 µM; in [10] it was 31 µM; in [11], 56 µM; in [12], 23 µM.

“2,6-bis(pentan-3-yloxy)-1,3,5,7-tetrathia-4-platinaspiro[3.3]heptane”: the IC50 was determined as 5 µM in [1]; 5 µM in [2]; 8 µM in experiment [3]; 4 µM in experiment [4]; 9 µM in experiment [5]; 8 µM in experiment [6]. Moreover, the half-maximal inhibitory concentration (IC50) in [7] is 10 µM; in [8], 5 µM; in experiment [9], 5 µM; in [10], 6 µM; in [11] it was 5 µM; in [12], 3 µM.

For “2,6-bis(pentyloxy)-1,3,5,7-tetrathia-4-platinaspiro[3.3]heptane”, the IC50 in experiment [1] was found to be 25 µM; in experiment [2], 66 µM; in experiment [3] it was 38 µM; in [4], 16 µM; in [5], 32 µM; in experiment [6] it was 31 µM. For the same substance, the 50% inhibitory concentration (IC50) in experiment [7] was found to be 62 µM; in experiment [8], 15 µM; in experiment [9], 10 µM; in experiment [10], 34 µM; in experiment [11] it was 19 µM; in experiment [12], 9 µM.

As to “2,6-bis(propan-2-yloxy)-1,3,5,7-tetrathia-4-platinaspiro[3.3]heptane”, the IC50 stood at 10 µM in [1]; 33 µM in experiment [2]; 10 µM in experiment [3]; 6 µM in [4]; 12 µM in experiment [5]; 14 µM in [6]. In addition, the 50% inhibitory concentration (IC50) in experiment [7] amounted to 30 µM; in experiment [8], 10 µM; in [9], 3 µM; in [10], 7 µM; in experiment [11] it was 6 µM; in experiment [12] it was 6 µM.

The record behind these values is ChEMBL document CHEMBL1149157, “Synthesis and structure-activity relationship of novel antitumoral platinum xanthate complexes” (J Med Chem, 2004).
